Read-outs that look alike come from different tables or passages of the source.
Tests used:
[1] = six clinical pharmacology studies; cited from earlier work
[2] = ref summary of product characteristics of olaparib; cited from earlier work
[3] = Japanese patients, 300 mg single dosing; cited from earlier work
[4] = previous studies; cited from earlier work
Effect of food: fed = format: in vivo, healthy Chinese male subjects; settings: 150 mg; P < 0.05
[5] = patients; cited from earlier work
[6] = Chinese patients, cited from earlier work
[7] = Safety monitoring over Part A, Part B and Part C; format: in vivo; settings: healthy Chinese male subjects, single dose 100 mg or 150 mg
Method in brief: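 Single oral dose in a randomized two-sequence (TR/RT) crossover, two periods, 7-day washout. Part A: 100 mg fasting (n = 14). Part B: 150 mg fasting (n = 44). Part C: 150 mg after a high-fat breakfast (n = 44). TEAEs, both subject-reported and investigator-observed including lab values, were collected throughout and graded by CTCAE 5.0. Monitoring covered physical exams, vital signs, laboratory tests, 12-lead ECG and CT scans.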

[8] = FDA Adverse Event Reporting System, cited from earlier work
[9] = format: in vivo, healthy Chinese male subjects; settings: male, human, plasma, po, 150 mg
Method in brief: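 Two-sequence (TR/RT), two-period randomised crossover in 44 healthy males (18–50 y, BMI 19–26 kg/m2, ≥50 kg) with a 7-day washout. Each period: single oral 150 mg tablet (test or reference) under fasting, with fasting kept ≥4 h post-dose. Plasma spun at 1700 g, 10 min, 2–8°C, stored at −80°C. Assay: protein precipitation, HPLC-MS/MS, positive ion mode, calibration 10.0–5000 ng/mL.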

Compound	tolerability in healthy individuals [1]	Tmax delayed by high-fat, high-calorie meal [2]	mean AUC increased by high-fat, high-calorie meal [2]	arithmetic mean t1/2 [3]	median Tmax [3]	inter-individual variation in the AUC [4]	difference in Tmax, fed vs fasting state (Effect of food: fed)	first nausea, time after treatment initiation [5]	first vomiting, time after treatment initiation [5]	median time to first occurrence of anemia [5]	arithmetic mean t1/2 ([6]; 100 mg single dosing)	median Tmax ([6]; 100 mg single dosing)	arithmetic mean t1/2 ([6]; 300 mg single dosing)	tolerability [7]	adverse events received related to olaparib ([8]; 2008 through first quarter of 2023)	adverse events connected to genotoxicity [8]	Tmax [9]	half-life [9]
O=C(c1cc(Cc2n[nH]c(=O)c3ccccc23)ccc1F)N1CCn2nc(C(F)(F)F)nc2C1 [fluzoparib]	well tolerated	–	–	–	–	–	–	–	–	–	–	–	–	–	–	–	–	–
O=C(c1cc(Cc2n[nH]c(=O)c3ccccc23)ccc1F)N1CCN(C(=O)C2CC2)CC1 [olaparib]	–	2.5 h	approximately 8%	9.43 h	1.98 h	55–57%	significantly prolonged	≤ 1 month	≤ 2 months	approximately 4 weeks	7.17 h	1.95 h	6.52 h	well tolerated	10,957	no adverse events	1.5 h	5.94 h
